The values that follow come from ChEMBL document CHEMBL4219084, “Design, synthesis and biological assessment of N-adamantyl, substituted adamantyl and noradamantyl phthalimidines for nitrite, TNF-α and angiogenesis inhibitory activities” (Bioorg Med Chem, 2018).

The species entered for series [1] is Danio rerio. Put plainly: Antiangiogenic activity in 24 hrs post fertilized zebra fish embryo harboring fli1:EGFP assessed as intersegmental vessel length after 24 hrs by fluorescence microscopic analysis. Type of series: functional, organism-based. Summed up: (§1)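 fli1:EGFP transgenic zebrafish embryos, identified by fluorescence, manually dechorionated at 24 h post fertilization and placed in plates with compound diluted in tank water, vehicle controls alongside. After 24 h exposure, embryos anaesthetized with 0.1% tricaine and intersegmental vessels scored for length (µm) and number. Values given as mean ± S.E.M.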

The species named for series [2] is Danio rerio. Kind of series: Antiangiogenic activity in 24 hrs post fertilized zebra fish embryo harboring fli1:EGFP assessed as intersegmental vessel length at 10 ug/ml after 24 hrs by fluorescence microscopic analysis. Type of series: functional. An outline of the steps:
as §1

Series [3] is described as follows: Cytotoxicity against LPS-induced mouse RAW264.7 cells assessed as cell viability at 30 uM pretreated for 1 hr followed by LPS-challenge measured after 20 to 24 hrs by CellTiter 96 aqueous non-radioactive cell proliferation assay. Type of series: cell-based. Particulars: LPS-induced RAW264.7 cells, read-out: Activity. Summed up: (§2)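 RAW 264.7 cells in DMEM with 10% FBS and penicillin/streptomycin, 37 °C, 5% CO2, seeded at 200×10^3 per well in 24-well plates. Media replaced at 24 h. Compound in DMSO (0.5% final) added 2 h later, then LPS 60 ng/ml 1 h after that. Media collected 20–24 h after LPS. 3–4 wells per concentration, expressed as % of DMSO vehicle control (mean ± SE).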

For series [4], the species on record is Danio rerio. Kind of series: Toxicity in 24 hrs post fertilized zebra fish embryo harboring fli1:EGFP at >50 ug/ml. The series is classed as organism-based. As to conditions: zebrafish, in vivo.
Series [5] concerns RAW264.7. Kind of series: Antiinflammatory activity in mouse RAW264.7 cells assessed as reduction in LPS-induced TNFalpha production by measuring TNFalpha levels at 30 uM pretreated for 1 hr followed by LPS-challenge measured after 20 to 24 hrs by ELISA relative to control. The series is classed as functional. Details: scale not given: the % may be the effect or the level left. Summed up: as §2

In series [6] the test system is RAW264.7. Put plainly: Antiinflammatory activity in mouse RAW264.7 cells assessed as reduction in LPS-induced nitrite production by measuring nitrite levels at 30 uM pretreated for 1 hr followed by LPS-challenge measured after 20 to 24 hrs by Griess assay relative to control. Type of series: functional. Further details: scale not given: the % may be the effect or the level left. An outline of the steps:
as §2

The species named for series [7] is Danio rerio. Kind of series: Antiangiogenic activity in 24 hrs post fertilized zebra fish embryo harboring fli1:EGFP assessed as number of intersegmental vessel at 10 ug/ml after 24 hrs by fluorescence microscopic analysis. Type of series: functional. An outline of the steps:
as §1

For series [8], the species on record is Danio rerio. Put plainly: Toxicity in 24 hrs post fertilized zebra fish embryo harboring fli1:EGFP at >5 ug/ml. The series is classed as organism-based. Particulars: zebrafish, in vivo.
The species named for series [9] is Danio rerio. Kind of series: Antiangiogenic activity in 24 hrs post fertilized zebra fish embryo harboring fli1:EGFP assessed as intersegmental vessel length at 5 ug/ml after 24 hrs by fluorescence microscopic analysis. The series is classed as functional. An outline of the steps:
as §1

The species named for series [10] is Danio rerio. Kind of series: Antiangiogenic activity in 24 hrs post fertilized zebra fish embryo harboring fli1:EGFP assessed as number of intersegmental vessel at 5 ug/ml after 24 hrs by fluorescence microscopic analysis. Type of series: functional. Summed up: as §1
Series [11] can be described thus: Solubility of the compound in DMEM media at 30 uM. The series is classed as physicochemical.

For `Nc1cccc2c1CN(C1C3CC4CC(C3)CC1C4)C2=O` (stereo not drawn), the Activity result is “Dose-dependent effect” in the series filed under Danio rerio [1]; 42.1 um in the series listed under Danio rerio [2]; “Toxic” in the series listed under Danio rerio [4]; 101% in the series with RAW264.7 [5]; 72% with RAW264.7 [6]; 14 in the series listed under Danio rerio [7]. For the same compound, in series [3], the viability at 30 µM stood at 99%.
On to `CC(N1Cc2c(cccc2[N+](=O)[O-])C1=O)C12CC3CC(CC(C3)C1)C2` (stereo not drawn), for which the viability at 30 µM in series [3] was 81%. Further, the Activity in the series on RAW264.7 [5] is listed as 72%; in the series on RAW264.7 [6], 35%.
For `O=C1c2cccc([N+](=O)[O-])c2CN1C1C2CC3CC(C2)CC1C3` (stereo not drawn), the viability at 30 µM in series [3] was found to be 82%. For the same compound, the Activity result is on record as “Toxic” in the series listed under Danio rerio [8]; 48.2 um in the series listed under Danio rerio [9]; 65% in the series on RAW264.7 [5]; 9.2% with RAW264.7 [6]; 14.6 in the series filed under Danio rerio [10].
For `O=C1c2cccc([N+](=O)[O-])c2CN1CC12CC3CC(CC(C3)C1)C2`, in series [3], the viability at 30 µM amounted to 92%. Besides, the Activity with RAW264.7 [5] was determined as 77%; with RAW264.7 [6], 55%.
As for `O=C1c2ccccc2CN1C12CC3CC(CC(O)(C3)C1)C2`, the Activity in the series filed under Danio rerio [2] is recorded as 105.1 um; in the series with RAW264.7 [5], 80%; in the series on RAW264.7 [6], 101%; in the series listed under Danio rerio [7] it was 19.5. The viability at 30 µM in series [3] was determined as 98%.
Take `O=C1c2ccccc2CN1C12CC3CC(CC1C3)C2`: the viability at 30 µM in series [3] is 74%. Also, the Activity in the series on RAW264.7 [5] is 52%.
Take `CC(N1Cc2ccccc2C1=O)C12CC3CC(CC(C3)C1)C2` (stereo not drawn): the viability at 30 µM in series [3] was found to be 82%. Moreover, the Activity was found to be 55% in the series with RAW264.7 [5] and 52% in the series with RAW264.7 [6].
Taken in the same sequence, the figures for `O=C1c2cccc([N+](=O)[O-])c2CN1C12CC3CC(CC(O)(C3)C1)C2` were 107%, 91% and 94%.
`O=C1c2cccc([N+](=O)[O-])c2CN1C12CC3CC(CC(C3)C1)C2`: the solubility result in [11] was “Insoluble”. Further, the viability at 30 µM in series [3] was 114%. The Activity in the series on RAW264.7 [5] is given as 86%; with RAW264.7 [6], 40%.
For `S=C1c2ccccc2CN1C12CC3CC(CC1C3)C2`, in series [11], the solubility result is on record as “Insoluble”. The viability at 30 µM in [3] was found to be 94%. Moreover, the Activity in the series with RAW264.7 [5] is listed as 85%.
As for `CC(N1Cc2c(cccc2[N+](=O)[O-])C1=S)C12CC3CC(CC(C3)C1)C2` (stereo not drawn), the Activity in the series filed under Danio rerio [2] is 86.4 um; with RAW264.7 [5] it was 96%; in the series with RAW264.7 [6], 11.5%; in the series listed under Danio rerio [7], 22. Also, in [3], the viability at 30 µM was found to be 83%.
Regarding `O=C1c2ccccc2CN1C1C2CC3CC(C2)CC1C3` (stereo not drawn), the viability at 30 µM in series [3] is 75%. For the same compound, the figures for the Activity with RAW264.7 [5] and in the series with RAW264.7 [6] were 58% and 62%, respectively.
Take `O=C1c2cccc([N+](=O)[O-])c2CN1C12CC3CC(CC1C3)C2`: the Activity entry is “Dose-dependent effect” in the series filed under Danio rerio [1]; 42.8 um in the series listed under Danio rerio [2]; “Toxic” in the series listed under Danio rerio [4]; 90% with RAW264.7 [5]; 49% in the series on RAW264.7 [6]; 8.6 in the series filed under Danio rerio [7]. Moreover, the viability at 30 µM in [3] worked out at 92%.
Turning to `O=C1c2ccccc2CN1CC12CC3CC(CC(C3)C1)C2`, the Activity in the series listed under Danio rerio [2] is 83.1 um; in the series with RAW264.7 [5] it was 59%; in the series with RAW264.7 [6] it was 50%; in the series filed under Danio rerio [7], 18.2. Further, in [3], the viability at 30 µM was 81%.
Turning to `CC(N1Cc2ccccc2C1=S)C12CC3CC(CC(C3)C1)C2` (stereo not drawn), the solubility entry in [11] is listed as “Insoluble”. The viability at 30 µM in [3] is 84%. The Activity in the series on RAW264.7 [5] came to 90%; in the series with RAW264.7 [6], 52%.
